How the values were obtained:
B16-F1 [1] = assay: Antitumor activity against mouse B16-F1 cells allografted in C57BL/6 mouse assessed as tumor volume at 600 ug, ip administered every other day up to day 29 measured on day 29 post last dose (reference value: 2.83 cm'3); assay type: functional
Summary of the method: (§1)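 Male C57BL/6 mice, 6-8 weeks old, received 10^5 B16.F1 cells sc in the right flank on day 0. From day 11 (palpable tumors), 5 mice/group were randomized and given ip doses in 200 µL PBS every other day, 8 doses in total, up to day 29. Control group received PBS. Tumors were measured by caliper every two days; volume = 1/2(length × width²).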

MCF7 = assay: Antiproliferative activity against human MCF7 cells after 72 hrs by MTT reduction assay; assay type: functional, cell-based; settings: MCF7, 72 h
Summary of the method: (§2)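 MTT reduction assay; adherent lines left to adhere overnight, suspension lines (HL-60, K562) seeded on the day. […] Incubation was 72 h at 37°C, with MTT added for the last 4 h. OD read at 545 nm (reference 690 nm). IC50 from 100(A0-A)/A0=50; means ± SD of 3 independent experiments.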

PBMC [2] = assay: Induction of apoptosis in human PBMC assessed as late apoptotic cells at 300 ug/ml after 24 hrs by propidium iodide staining-based flow cytometric method (reference value: 0.6%); assay type: cell-based
Mus musculus [3] = assay: Toxicity in C57BL/6 mouse allografted with mouse B16-F1 cells assessed as effect on mouse survival at 600 ug, ip administered every other day up to day 29; assay type: organism-based; settings: in vivo
Summary of the method: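 Male C57BL/6 mice (6-8 wk) were injected sc with 10⁵ B16.F1 cells on day 0. From day 11 they received ip doses in 200 µL PBS every other day, 8 doses in total, with PBS controls. Tumors were caliper-measured every two days and the animals monitored to day 29 for signs of toxicity. Groups of 5.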

PBMC [4] = assay: Induction of apoptosis in human PBMC assessed as early apoptotic cells at 600 ug/ml after 24 hrs by propidium iodide staining-based flow cytometric method (reference value: 0.1%); assay type: cell-based
B16-F1 [5] = assay: Induction of apoptosis in mouse B16-F1 cells assessed as late apoptotic cells at 283.90 uM after 72 hrs by propidium iodide staining-based flow cytometric method (reference value: 1.4%); assay type: functional
Mus musculus [6] = assay: (§3) In vivo induction of tumor-reactive immune response in C57BL/6 mouse allografted with mouse B16-F1 cells assessed as splenocyte-mediated mouse WEHI 164 cell lysis at 300 ug, ip administered every other day up to day 29 measured on day 29 post last dose by flow cytometric method (reference value: 1.2 to 1.6); assay type: functional
Summary of the method: (§4)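 Male C57BL/6 mice (6-8 wk) were injected sc in the right flank with 10⁵ B16.F1 cells in PBS on day 0. From day 11, when tumors were palpable, they received ip doses in 200 µL PBS every other day (8 doses; 5 mice/group). On day 29, splenocytes were co-cultured unstimulated with targets at E:T 100:1 for 6 h at 37°C. CD107a/b MFI was read by flow cytometry, 2 mice/group tested individually.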

B16-F1 [7] = assay: Induction of apoptosis in mouse B16-F1 cells assessed as necrotic cells at 283.90 uM after 72 hrs by propidium iodide staining-based flow cytometric method (reference value: 2.5%); assay type: functional
HL-60 = assay: Antiproliferative activity against human HL60 cells after 72 hrs by MTT reduction assay; assay type: functional, cell-based; settings: HL-60, 72 h; summary of the method: as §2
HeLa = assay: Antiproliferative activity against human HeLa cells after 72 hrs by MTT reduction assay; assay type: functional, cell-based; summary of the method: as §2
PBMC [8] = assay: Induction of apoptosis in human PBMC assessed as necrotic cells at 400 ug/ml after 24 hrs by propidium iodide staining-based flow cytometric method (reference value: 1%); assay type: cell-based
B16-F1 [9] = assay: Antiproliferative activity against mouse B16-F1 cells after 72 hrs by MTT reduction assay; assay type: functional, cell-based; settings: B16-F1, 72 h; summary of the method: as §2
B16-F1 [10] = assay: Induction of apoptosis in mouse B16-F1 cells assessed as early apoptotic cells at 283.90 uM after 48 hrs by propidium iodide staining-based flow cytometric method (reference value: 0.2%); assay type: functional
PBMC [11] = assay: Induction of apoptosis in human PBMC assessed as early apoptotic cells at 300 ug/ml after 24 hrs by propidium iodide staining-based flow cytometric method (reference value: 0.1%); assay type: cell-based
K562 = assay: Antiproliferative activity against human K562 cells after 72 hrs by MTT reduction assay; assay type: functional, cell-based; settings: K562, 72 h; summary of the method: as §2
PBMC [12] = assay: Induction of apoptosis in human PBMC assessed as necrotic cells at 600 ug/ml after 24 hrs by propidium iodide staining-based flow cytometric method (reference value: 1%); assay type: cell-based
HCT-116 = assay: Antiproliferative activity against human HCT116 cells after 72 hrs by MTT reduction assay; assay type: functional, cell-based; settings: HCT-116, 72 h
Summary of the method: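 MTT reduction assay; adherent lines left to adhere overnight, suspension lines (HL-60, K562) seeded on the day. Incubation was 72 h at 37°C, with MTT added for the last 4 h.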

Mus musculus [13] = assay: as §3, with “splenocyte-mediated NK-sensitive” for “splenocyte-mediated”, “YAC-1” for “WEHI 164”, “1.7)” for “1.6)”; assay type: functional; summary of the method: as §4
Mus musculus [14] = assay: as §3, with “600” for “300”; assay type: functional; summary of the method: as §4
PBMC [15] = assay: Induction of apoptosis in human PBMC assessed as necrotic cells at 300 ug/ml after 24 hrs by propidium iodide staining-based flow cytometric method (reference value: 1%); assay type: cell-based
PBMC [16] = assay: Induction of apoptosis in human PBMC assessed as early apoptotic cells at 150 ug/ml after 24 hrs by propidium iodide staining-based flow cytometric method (reference value: 0.1%); assay type: cell-based
B16-F1 [17] = assay: Antitumor activity against mouse B16-F1 cells allografted in ip dosed C57BL/6 mouse assessed as tumor growth inhibition administered every other day up to day 29 measured on day 29 post last dose; assay type: functional, organism-based; summary of the method: as §1
B16-F1 [18] = assay: Induction of apoptosis in mouse B16-F1 cells assessed as early apoptotic cells at 283.90 uM after 72 hrs by propidium iodide staining-based flow cytometric method (reference value: 0.4%); assay type: functional
PBMC [19] = assay: Induction of apoptosis in human PBMC assessed as early apoptotic cells at 500 ug/ml after 24 hrs by propidium iodide staining-based flow cytometric method (reference value: 0.1%); assay type: cell-based
PBMC [20] = assay: Induction of apoptosis in human PBMC assessed as late apoptotic cells at 500 ug/ml after 24 hrs by propidium iodide staining-based flow cytometric method (reference value: 0.6%); assay type: cell-based
Mus musculus [21] = assay: as §3, with “splenocyte-mediated NK-sensitive” for “splenocyte-mediated”, “YAC-1” for “WEHI 164”, “600” for “300”, “1.7)” for “1.6)”; assay type: functional; summary of the method: as §4
B16-F1 [22] = assay: Induction of apoptosis in mouse B16-F1 cells assessed as late apoptotic cells at 283.90 uM after 24 hrs by propidium iodide staining-based flow cytometric method (reference value: 0.9%); assay type: functional
B16-F1 [23] = assay: Induction of apoptosis in mouse B16-F1 cells assessed as early apoptotic cells at 283.90 uM after 24 hrs by propidium iodide staining-based flow cytometric method (reference value: 0.5%); assay type: functional
PBMC [24] = assay: Induction of apoptosis in human PBMC assessed as late apoptotic cells at 150 ug/ml after 24 hrs by propidium iodide staining-based flow cytometric method (reference value: 0.6%); assay type: cell-based

## C/C=C1/[C@H](O[C@@H]2O[C@H](CO)[C@@H](O)[C@H](O)[C@H]2O)OC=C(C(=O)OC)[C@H]1CC(=O)OCCc1ccc(O)c(O)c1 [OLEUROPEIN]
B16-F1 [1]
  Activity: 2.33 cm3
MCF7
  IC50: 162 to 170 µM
PBMC [2]
  Activity: 1.9%
Mus musculus [3]
  Activity: Non-Toxic
PBMC [4]
  Activity: 6.5%
B16-F1 [5]
  Activity: 15.5%
Mus musculus [6]
  Flu intensity: 1.1 - 1.3
B16-F1 [7]
  Activity: 21.8%
HL-60
  IC50: 54.3 µM
HeLa
  IC50: 265 to 276 µM
PBMC [8]
  Activity: 4.3%
B16-F1 [9]
  IC50: 284 µM
B16-F1 [10]
  Activity: 13.6%
PBMC [11]
  Activity: 1.2%
K562
  IC50: 64.7 µM
PBMC [12]
  Activity: 16.4%
HCT-116
  IC50: 182 to 185 µM
Mus musculus [13]
  Flu intensity: 2.3 - 2.7
Mus musculus [14]
  Flu intensity: 2.5 - 2.7
PBMC [15]
  Activity: 3.9%
PBMC [16]
  Activity: 0.8%
B16-F1 [17]
  TGI: Dose-dependent effect
B16-F1 [18]
  Activity: 22.5%
PBMC [19]
  Activity: 3.1%
PBMC [20]
  Activity: 6.3%
Mus musculus [21]
  Flu intensity: 2.9 - 3.3
B16-F1 [22]
  Activity: 6.9%
B16-F1 [23]
  Activity: 9.3%
PBMC [24]
  Activity: 1.5%
